Results from ChEMBL document CHEMBL2417467, “Antiproliferative cardiac glycosides from the latex of Antiaris toxicaria” (J Nat Prod, 2013).
Activity calls are given as the source filed them. No cut-off for these calls is given here.

Experiments:
[1] = Cytotoxicity against human NIH-H460 cells assessed as cell viability at 50 nM after 48 hrs by MTT assay relative to control; type: functional; conditions: NIH-H460, 48 h
Method in brief: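 NIH-H460 cells (RPMI 1640, 10% FBS, 1% L-glutamine, penicillin/streptomycin) were seeded at 1 × 10^4 cells/well and exposed to 50 nM for 48 h. MTT was then added at 0.5 mg/mL final in medium for 2 h in the dark at 37 °C. Formazan was dissolved in DMSO for 15 min at RT and read at 570 nm. Output was inhibitory rate (%).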

NIH-H460 [2] = assay: Induction of apoptosis in human NIH-H460 cells assessed as caspase-3 activation at 20 nM after 24 hrs by Western blotting analysis; type: functional, cell-based
NIH-H460 [3] = assay: Induction of apoptosis in human NIH-H460 cells assessed as increase in PARP cleavage at 20 nM after 24 hrs by Western blotting analysis; type: functional, cell-based
Method in brief: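 Western blot of NIH-H460 lysates (8% SDS-PAGE, PVDF) probed overnight at 4 °C with anti-PARP (1:1000) to detect cleavage. Detection was by ECL, with β-actin reprobe as loading control. Cleavage was examined at 24 h post-treatment.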

[4] = Induction of apoptosis in human NIH-H460 cells at 20 nM after 36 hrs by microscopic analysis relative to control; type: functional
Method in brief: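 NIH-H460 cells were exposed to vehicle or 20 nM in serum-free medium for up to 36 h. Detached and attached cells were pooled and stained with 50 μg/mL DAPI plus 100 μg/mL RNase A at 37 °C for 20 min. Apoptotic cells were scored by cytoplasmic shrinkage, membrane blebbing and nuclear condensation/fragmentation, and reported as % apoptotic cells.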

NIH-H460 [5] = assay: Induction of apoptosis in human NIH-H460 cells assessed as localization of Nur77 in mitochondria at 20 nM after 3 hrs by immunofluorescence microscopic analysis; type: functional, cell-based
Method in brief: (§1)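 NIH-H460 cells on slides were treated with 20 nM for 3 h, then given MitoTracker Red (25 nM) for 15 min. Cells were permeabilised with 0.01% digitonin in PBS for 30 min and blocked with 1% BSA for 30 min. Anti-Nur77 (1:200) was applied for 3 h at RT, then FITC/Cy3 anti-rabbit IgG for 1 h. DAPI marked nuclei, and images were taken by confocal microscopy.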

NIH-H460 [6] = assay: Induction of apoptosis in human NIH-H460 cells assessed as localization of Nur77 in cytoplasm at 20 nM after 3 hrs by immunofluorescence microscopic analysis; type: functional, cell-based; method in brief: as §1
NIH-H460 [7] = assay: Induction of apoptosis in human NIH-H460 cells assessed as localization of Nur77 in nucleus at 20 nM after 3 hrs by immunofluorescence microscopic analysis; type: functional, cell-based; method in brief: as §1
NIH-H460 [8] = assay: Induction of Nur77 protein expression in human NIH-H460 cells at […] by Western blotting analysis; type: functional, cell-based
Method in brief: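 NIH-H460 cells were treated with vehicle or compound, either at 2.5–40 nM for 3 h or at 20 nM over a time course. Equal amounts of lysate were run on 8% SDS-PAGE and blotted to PVDF. Membranes were blocked in 5% milk/TBST and probed overnight at 4 °C with anti-Nur77 (1:1000). Bands were detected by ECL, with β-actin reprobe as loading control.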

SMILES: C[C@@H]1O[C@@H](O[C@H]2CC[C@]3(C)[C@H]4C[C@@H](O)[C@]5(C)[C@@H](C6=CC(=O)OC6)CC[C@]5(O)[C@@H]4CC[C@]3(O)C2)[C@H](O)[C@H](O)[C@H]1O [ANTIOSIDE]
- inhibition at 0.05 µM [1]: 75.7%

SMILES: C[C@H]1O[C@@H](O[C@H]2CC[C@@]3(CO)[C@H](CC[C@@H]4[C@@H]3C[C@@H](O)[C@]3(C)[C@@H](C5=CC(=O)OC5)CC[C@]43O)C2)[C@H](O)[C@H](O)[C@H]1O
- inhibition at 0.05 µM [1]: 63.8%

SMILES: C[C@]12CC[C@H]3[C@@H](CC[C@]4(O)C[C@@H](O)CC[C@]34CO[C@@H]3O[C@H](CO)[C@@H](O)[C@H](O)[C@H]3O)[C@@]1(O)CC[C@@H]2C1=CC(=O)OC1
- inhibition at 0.05 µM [1]: 29.4%

SMILES: CO[C@H]1[C@@H](O[C@H]2CC[C@]3(C=O)[C@H]4CC[C@]5(C)[C@@H](C6=CC(=O)OC6)CC[C@]5(O)[C@@H]4CC[C@]3(O)C2)O[C@H](C)[C@@H](O)[C@H]1O [STROPHATHOJAVOSIDE]
- inhibition at 0.05 µM [1]: 65%

SMILES: C[C@H]1O[C@@H](O[C@H]2CC[C@]3(CO)[C@H]4C[C@@H](O)[C@]5(C)[C@@H](C6=CC(=O)OC6)CC[C@]5(O)[C@@H]4CC[C@]3(O)C2)[C@H](O)[C@H](O)[C@H]1O
- inhibition at 0.05 µM [1]: 64.2%

SMILES: C[C@H]1O[C@@H](O[C@H]2CC[C@]3(C)[C@H]4C[C@@H](O)[C@]5(C)[C@@H](C6=CC(=O)OC6)CC[C@]5(O)[C@@H]4CC[C@]3(O)C2)[C@H](O)[C@H](O)[C@@H]1O [ANTIOGOSIDE]
- inhibition at 0.05 µM [1]: 34.3%

SMILES: C[C@@H]1O[C@@H](O[C@@H]2CC[C@]3(C=O)[C@H]4C[C@@H](O)[C@]5(C)[C@@H](C6=CC(=O)OC6)CC[C@]5(O)[C@@H]4CC[C@]3(O)C2)[C@H](O)[C@H](O)[C@H]1O
- inhibition at 0.05 µM [1]: 6.3%

SMILES: C[C@H]1O[C@@H](O[C@H]2CC[C@]3(C=O)[C@H]4C[C@@H](O)[C@]5(C)[C@@H](C6=CC(=O)OC6)CC[C@]5(O)[C@@H]4CC[C@]3(O)C2)[C@H](O)[C@H](O)[C@@H]1O
- Activity (NIH-H460 [2]): Active
- Activity (NIH-H460 [3]): Active
- Activity [4]: 22.3%
- Activity (NIH-H460 [5]): Active
- Activity (NIH-H460 [6]): Active
- Activity (NIH-H460 [7]): Active
- Activity (NIH-H460 [8]): Active
- inhibition at 0.05 µM [1]: 78.9%

SMILES: CO[C@H]1[C@@H](O[C@H]2CC[C@]3(C=O)[C@H]4C[C@@H](O)[C@]5(C)[C@@H](C6=CC(=O)OC6)CC[C@]5(O)[C@@H]4CC[C@]3(O)C2)O[C@H](C)[C@@H](O)[C@@H]1O [TOXICARIOSIDE B]
- inhibition at 0.05 µM [1]: 71.4%

SMILES: C[C@H]1O[C@H](O[C@H]2CC[C@]3(C=O)[C@H]4C[C@@H](O)[C@]5(C)[C@@H](C6=CC(=O)OC6)CC[C@]5(O)[C@@H]4CC[C@]3(O)C2)[C@H](O)[C@H](O)[C@H]1O
- inhibition at 0.05 µM [1]: 45%

SMILES: C[C@@H]1O[C@@H](O[C@H]2CC[C@]3(C=O)[C@H]4CC[C@]5(C)[C@@H](C6=CC(=O)OC6)CC[C@]5(O)[C@@H]4CC[C@]3(O)C2)[C@H](O)[C@H](O)[C@H]1O [CONVALLATOXIN]
- inhibition at 0.05 µM [1]: 82.1%

SMILES: C[C@H]1O[C@@H](O[C@H]2CC[C@]3(C)[C@H]4C[C@@H](O)[C@]5(C)[C@@H](C6=CC(=O)OC6)CC[C@]5(O)[C@@H]4CC[C@]3(O)C2)[C@H](O)[C@H](O)[C@H]1O
- inhibition at 0.05 µM [1]: 33.9%

SMILES: C[C@H]1O[C@@H](O[C@@H]2CC[C@]3(C=O)[C@H]4C[C@@H](O)[C@]5(C)[C@@H](C6=CC(=O)OC6)CC[C@]5(O)[C@@H]4CC[C@]3(O)C2)[C@H](O)[C@H](O)[C@H]1O
- inhibition at 0.05 µM [1]: 3.2%

SMILES: C[C@H]1O[C@@H](O[C@@H]2CC[C@]3(C=O)[C@H]4CC[C@]5(C)[C@@H](C6=CC(=O)OC6)CC[C@]5(O)[C@@H]4CC[C@]3(O)C2)[C@H](O)[C@H](O)[C@H]1O
- inhibition at 0.05 µM [1]: 6.8%

SMILES: C[C@H]1O[C@@H](O[C@H]2CC[C@]3(C=O)[C@H]4CC[C@]5(C)[C@@H](C6=CC(=O)OC6)CC[C@]5(O)[C@@H]4CC[C@]3(O)C2)[C@H](O)[C@H](O)[C@H]1O [DESGLUCOCHEIROTOXIN]
- inhibition at 0.05 µM [1]: 76.9%

SMILES: C[C@@H]1O[C@H](O[C@H]2CC[C@]3(CO)[C@H]4CC[C@]5(C)[C@@H](C6=CC(=O)OC6)CC[C@]5(O)[C@@H]4CC[C@]3(O)C2)[C@H](O)[C@H](O)[C@H]1O [CONVALLATOXOL]
- inhibition at 0.05 µM [1]: 80.7%

SMILES: C[C@@H]1C[C@@H](O)[C@@H](O)[C@H](O[C@H]2CC[C@]3(C=O)[C@H]4C[C@@H](O)[C@]5(C)[C@@H](C6=CC(=O)OC6)CC[C@]5(O)[C@@H]4CC[C@]3(O)C2)O1
- inhibition at 0.05 µM [1]: 81.6%

SMILES: C[C@@H]1O[C@H](O[C@@H]2CC[C@]3(C=O)[C@H]4CC[C@]5(C)[C@@H](C6=CC(=O)OC6)CC[C@]5(O)[C@@H]4CC[C@]3(O)C2)[C@H](O)[C@H](O)[C@H]1O [ANTIAROSIDE C]
- inhibition at 0.05 µM [1]: 18.9%

SMILES: C[C@H]1O[C@H](O[C@H]2CC[C@]3(C=O)[C@H]4C[C@@H](O)[C@]5(C)[C@@H](C6=CC(=O)OC6)CC[C@]5(O)[C@@H]4CC[C@]3(O)C2)[C@H](O)[C@H](O)[C@@H]1O [ANTIALLOSIDE]
- inhibition at 0.05 µM [1]: 70.7%

SMILES: C[C@@H]1O[C@@H](O[C@H]2CC[C@@]3(CO)[C@H](CC[C@@H]4[C@@H]3CC[C@]3(C)[C@@H](C5=CC(=O)OC5)CC[C@]43O)C2)[C@H](O)[C@H](O)[C@H]1O
- inhibition at 0.05 µM [1]: 82.4%

SMILES: C[C@H]1O[C@@H](O[C@H]2CC[C@]3(CO)[C@H]4CC[C@]5(C)[C@@H](C6=CC(=O)OC6)CC[C@]5(O)[C@@H]4CC[C@]3(O)C2)[C@H](O)[C@H](O)[C@H]1O [DEGLUCOCHEIROTOXOL]
- inhibition at 0.05 µM [1]: 67.9%

SMILES: C[C@H]1O[C@@H](O[C@H]2CC[C@@]3(C=O)[C@H](CC[C@@H]4[C@@H]3C[C@@H](O)[C@]3(C)[C@@H](C5=CC(=O)OC5)CC[C@]43O)C2)[C@H](O)[C@H](O)[C@H]1O
- inhibition at 0.05 µM [1]: 82.3%

SMILES: C[C@@H]1O[C@@H](O[C@H]2CC[C@]3(C=O)[C@H]4C[C@H](O)[C@]5(C)[C@@H](C6=CC(=O)OC6)CC[C@]5(O)[C@@H]4CC[C@]3(O)C2)[C@H](O)[C@H](O)[C@H]1O
- inhibition at 0.05 µM [1]: 82.8%

SMILES: C[C@@H]1O[C@@H](O[C@H]2CC[C@@]3(C=O)[C@H](CC[C@@H]4[C@@H]3C[C@@H](O)[C@]3(C)[C@@H](C5=CC(=O)OC5)CC[C@]43O)C2)[C@H](O)[C@H](O)[C@H]1O
- inhibition at 0.05 µM [1]: 81.9%

SMILES: C[C@]12CC[C@H]3[C@@H](CC[C@]4(O)C[C@@H](O)CC[C@]34C(=O)O[C@@H]3O[C@H](CO)[C@@H](O)[C@H](O)[C@H]3O)[C@@]1(O)CC[C@@H]2C1=CC(=O)OC1
- Activity (NIH-H460 [2]): inactive
- Activity [4]: 6.8%
- Activity (NIH-H460 [7]): Active
- Activity (NIH-H460 [8]): Active
- inhibition at 0.05 µM [1]: 11.1%

SMILES: C[C@H]1O[C@@H](O[C@H]2CC[C@]3(C(=O)O)[C@H]4C[C@@H](O)[C@]5(C)[C@@H](C6=CC(=O)OC6)CC[C@]5(O)[C@@H]4CC[C@]3(O)C2)[C@H](O)[C@H](O)[C@@H]1O
- Activity (NIH-H460 [2]): inactive
- Activity [4]: 3.4%
- Activity (NIH-H460 [7]): Active
- Activity (NIH-H460 [8]): Active
- inhibition at 0.05 µM [1]: 7.8%

SMILES: C[C@H]1O[C@@H](O[C@@H]2CC[C@]3(C=O)[C@H]4C[C@@H](O)[C@]5(C)[C@@H](C6=CC(=O)OC6)CC[C@]5(O)[C@@H]4CC[C@]3(O)C2)[C@H](O)[C@H](O)[C@@H]1O
- inhibition at 0.05 µM [1]: 6.9%

SMILES: C[C@@H]1O[C@@H](O[C@H]2CC[C@]3(C=O)[C@H]4C[C@@H](O)[C@]5(C)[C@H](C6=CC(=O)OC6)CC[C@]5(O)[C@@H]4CC[C@]3(O)C2)[C@H](O)[C@H](O)[C@H]1O
- inhibition at 0.05 µM [1]: 6.2%

SMILES: C[C@@H]1O[C@@H](O[C@H]2CC[C@]3(CO)[C@H]4C[C@@H](O)[C@]5(C)[C@@H](C6=CC(=O)OC6)CC[C@]5(O)[C@@H]4CC[C@]3(O)C2)[C@H](O)[C@H](O)[C@H]1O
- inhibition at 0.05 µM [1]: 60.2%

SMILES: C[C@@H]1O[C@H](O[C@H]2CC[C@]3(C=O)[C@H]4C[C@@H](O)[C@]5(C)[C@@H](C6=CC(=O)OC6)CC[C@]5(O)[C@@H]4CC[C@]3(O)C2)[C@H](O)[C@H](O)[C@H]1O
- inhibition at 0.05 µM [1]: 81.4%

SMILES: C[C@H]1O[C@@H](O[C@H]2CC[C@]3(C=O)[C@H]4C[C@@H](O)[C@]5(C)[C@H](C6=CC(=O)OC6)CC[C@]5(O)[C@@H]4CC[C@]3(O)C2)[C@H](O)[C@H](O)[C@H]1O
- inhibition at 0.05 µM [1]: 9.3%
